{"data": "Experimental data of several laboratories", "target": "SRSF protein kinase 1 (SRPK1, Homo sapiens, UniProt Q96SB4)", "note": "Lines come from different studies, so protocols differ."}
{"SMILES": "COc1cc2ncnc(Nc3ccc(Oc4ccccc4)c(C)c3C)c2cc1OC", "test": "enzyme activity, inhibitor", "conditions": "1 µM", "quantity": "inhibition", "result": "1%"}
{"SMILES": "O=C(NS(=O)(=O)c1ccc(NCC2CCOCC2)c([N+](=O)[O-])c1)c1ccc(N2CCN(Cc3ccc(C(F)(F)F)cc3-c3ccc(Cl)cc3)CC2)cc1Oc1cnc2[nH]ccc2c1", "test": "cell-free assay, competition with immobilised ligand", "conditions": "1 µM", "quantity": "remaining binding", "result": "100%"}
{"SMILES": "Cc1cnc(NC2CCOCC2)nc1-n1cnc(C(=O)NC(CN)c2cc(F)cc(Cl)c2)c1 (stereo not shown)", "test": "enzyme activity, inhibitor, radiometric", "conditions": "1 µM", "quantity": "remaining activity", "result": "96%"}
{"SMILES": "c1ccc(CNc2nc(N3CCOc4ccccc43)nc3c2CCCC3)cc1", "test": "target engagement in cells, inhibitor, chemoproteomics", "conditions": "20 mM", "quantity": "inhibition", "result": "4.3%"}
{"SMILES": "N#CC1(c2ccccn2)CCN(Cc2cc(C(=O)N3CCCC3)c(=O)n3ccccc23)CC1", "test": "cell-free assay, competition with immobilised ligand", "conditions": "1 µM", "quantity": "remaining binding", "result": "85%"}
{"SMILES": "FC(F)(F)Oc1cccc(-c2cnc3ccc(-c4ccncc4)nn23)c1", "test": "enzyme activity, inhibitor, radiometric", "conditions": "1 µM", "quantity": "activity vs control", "result": "95%"}
{"SMILES": "CN1CC(Oc2cnc(C#N)cc2-c2ccn3nc(NC(=O)C4CC4)cc3c2)C1", "test": "enzyme activity, inhibitor", "conditions": "1 µM", "quantity": "inhibition", "result": "-2%"}
{"SMILES": "CO[C@H]1CC[C@H](CNc2ccc(S(=O)(=O)NC(=O)c3ccc(N4CCN(CC5=C(c6ccc(Cl)cc6)CC(C)(C)CC5)CC4)cc3Oc3cnc4[nH]ccc4c3)cc2[N+](=O)[O-])CC1", "test": "cell-free assay, competition with immobilised ligand", "conditions": "1 µM", "quantity": "remaining binding", "result": "96%"}
{"SMILES": "CCCCNc1ncc2c(-c3ccc(F)cc3)nn(C[C@H]3CC[C@H](N)CC3)c2n1", "test": "target engagement in cells, inhibitor, chemoproteomics", "conditions": "20 mM", "quantity": "inhibition", "result": "-21.7%"}
{"SMILES": "O=S(=O)(NC1CCC(c2cc(F)ccc2F)(S(=O)(=O)c2ccc(Cl)cc2)CC1)C(F)(F)F (stereo not shown)", "test": "cell-free assay, competition with immobilised ligand", "conditions": "1 µM", "quantity": "remaining binding", "result": "100%"}
{"SMILES": "CCCOc1ccc(OC)c(F)c1C(=O)c1ccc(C(=O)N[C@@H]2CNC[C@H]2NC(=O)c2ccc3[nH]ncc3c2)cc1", "test": "enzyme activity, inhibitor", "conditions": "10 µM", "quantity": "remaining activity", "result": "97%"}
{"SMILES": "CCCCN(CCCC)C(=O)CN1C[C@H](c2cc(OC)c3c(c2)OCO3)[C@@H](C(=O)O)[C@@H]1CC(C)(C)CCC", "test": "cell-free assay, competition with immobilised ligand", "conditions": "1 µM", "quantity": "remaining binding", "result": "100%"}
{"SMILES": "Cc1ccc(C(=O)Nc2ccc(CN3CCN(C)CC3)c(C(F)(F)F)c2)cc1C#Cc1cnc2cccnn12", "test": "enzyme activity, inhibitor", "conditions": "23.5 nM", "quantity": "remaining activity", "result": "98%"}
{"SMILES": "Nc1nc(Nc2ccccc2)sc1C(=O)c1c(F)cccc1F", "test": "enzyme activity, inhibitor", "conditions": "10 µM", "quantity": "remaining activity", "result": "6%"}
{"SMILES": "CCN(CC)c1ccc(C2=NNC(=O)CC2C)cc1[N+](=O)[O-] (stereo not shown)", "test": "enzyme activity, inhibitor", "conditions": "10 µM", "quantity": "remaining activity", "result": "94%"}
{"SMILES": "COc1cc(Nc2cnc(C#N)c(O[C@H](C)CN(C)C)n2)ncc1-c1cnn(C)c1", "test": "enzyme activity, inhibitor, radiometric", "conditions": "10 µM", "quantity": "remaining activity", "result": "88%"}
{"SMILES": "CC(C)(C)C(=O)c1sc(NC2CCCCC2)nc1N", "test": "enzyme activity, inhibitor", "conditions": "10 µM", "quantity": "remaining activity", "result": "92%"}
{"SMILES": "O=C1Nc2ccc(Cl)cc2C1=Cc1cc(Cl)c(O)c(Cl)c1", "test": "cell-free assay", "conditions": "0.5 µM", "quantity": "remaining signal", "result": "106%"}
{"SMILES": "Cc1ccc(Nc2nccc(N(C)c3ccc4c(C)n(C)nc4c3)n2)cc1S(N)(=O)=O", "test": "enzyme activity, inhibitor", "conditions": "0.3 µM", "quantity": "inhibition", "result": "-7%"}
{"SMILES": "O=C1NC(=O)c2cc(Nc3ccc(F)cc3)c(Nc3ccc(F)cc3)cc21", "test": "cell-free assay", "conditions": "0.5 µM", "quantity": "remaining signal", "result": "102%"}
{"SMILES": "CCCS(=O)(=O)Nc1ccc(F)c(C(=O)c2c[nH]c3ncc(-c4ccc(Cl)cc4)cc23)c1F", "test": "enzyme activity, inhibitor", "conditions": "1 µM", "quantity": "inhibition", "result": "< 10%"}
{"SMILES": "CS(=O)(=O)N1CCCC(NC(=O)[C@H](CCC2CCCCC2)NC(=O)c2ccc(CNC(=O)c3cnc4ccccn34)cc2)C1 (stereo partly shown)", "test": "cell-free assay, competition with immobilised ligand", "conditions": "0.1 µM", "quantity": "remaining binding", "result": "74%"}
{"SMILES": "Nc1ncnc2occ(-c3ccc(NC(=O)Nc4cc(C(F)(F)F)ccc4F)cc3)c12", "test": "cell-free assay, inhibitor", "conditions": "20 µM", "quantity": "remaining signal", "result": "59%"}
{"SMILES": "C[C@@H]1CN(c2cc(-c3nn(C)c4ccc(OC5(C)CC5)cc34)ncn2)C[C@H](C)O1", "test": "cell-free assay, competition with immobilised ligand", "conditions": "1 µM", "quantity": "remaining binding", "result": "88%"}
{"SMILES": "CC(C)c1ccc(NC(=O)c2cccs2)c(-c2nc3ccccc3[nH]c2=O)c1", "test": "enzyme activity, inhibitor", "conditions": "1 µM", "quantity": "activity vs control", "result": "100%"}
{"SMILES": "N#CCCc1ccc2c(c1)-c1[nH]c3ccc([N+](=O)[O-])cc3c1CC(=O)N2", "test": "cell-free assay", "conditions": "0.5 µM", "quantity": "remaining signal", "result": "107%"}
{"SMILES": "CNC(=O)c1cc(Oc2ccc(NC(=O)Nc3ccc(Cl)c(C(F)(F)F)c3)cc2)ccn1", "test": "enzyme activity, inhibitor", "conditions": "0.3 µM", "quantity": "inhibition", "result": "-2%"}
{"SMILES": "O=C(Nc1cnn(-c2csc(C(=O)NC3COC3)c2)c1)Nc1ccccc1Cl", "test": "enzyme activity, inhibitor", "conditions": "5 µM", "quantity": "remaining activity", "result": "98.7%"}
{"SMILES": "Cn1c(=O)n(-c2ccc(C(C)(C)C#N)cc2)c2c3cc(-c4cnc5ccccc5c4)ccc3ncc21", "test": "enzyme activity, inhibitor", "conditions": "10 µM", "quantity": "remaining activity", "result": "106%"}
{"SMILES": "Nc1nc(Nc2ccc(S(N)(=O)=O)cc2)nn1C(=O)c1c(F)cccc1F", "test": "cell-free assay", "conditions": "0.5 µM", "quantity": "remaining signal", "result": "86.4%"}
{"SMILES": "Cc1cc(-n2nc(Cc3cc(F)cc(C(F)(F)F)c3)nc2C)ccc1C(N)=O", "test": "cell-free assay, competition with immobilised ligand", "conditions": "1 µM", "quantity": "remaining binding", "result": "81%"}
{"SMILES": "CC(C)(C)c1nc2c(s1)c1nc(N)ncc1c1ccc(NS(=O)(=O)c3c(F)cccc3F)c(F)c12", "test": "enzyme activity, inhibitor, radiometric", "conditions": "1 µM", "quantity": "remaining activity", "result": "99%"}
{"SMILES": "CCN(CC)CCNC(=O)c1c(C)[nH]c(/C=C2\\C(=O)Nc3ccc(F)cc32)c1C", "test": "enzyme activity, inhibitor", "conditions": "10 µM", "quantity": "inhibition", "result": "9%"}
{"SMILES": "FC(F)c1nc2ccccc2n1-c1nc(N2CCOCC2)nc(N2CCOCC2)n1", "test": "enzyme activity, inhibitor", "conditions": "10 µM", "quantity": "remaining activity", "result": "92%"}
